Results pooled from the literature.
Each line is one published result; the experiments were not run side by side.
Target: Serine/threonine-protein kinase 25 (STK25, Homo sapiens, UniProt O00506)

| SMILES | assay | setting | remaining binding [%] |
| --- | --- | --- | --- |
| CCCCN(CCCC)C(=O)CN1C[C@H](c2cc(OC)c3c(c2)OCO3)[C@@H](C(=O)O)[C@@H]1CC(C)(C)CCC | cell-free assay, competition with immobilised ligand | 1 µM | 100 |
| CCN1CCN(Cc2ccc(C(=O)Nc3ccc(C)c(Oc4ccc5c(c4)CC(=O)N5)c3)cc2C(F)(F)F)CC1 | binding, competition with immobilised ligand | 1 µM | 100 |
| O=C(c1ccc(Nc2nccc(-c3cc4ccccc4s3)n2)cc1)N1CCC(N2CCCC2)CC1 | binding, competition with immobilised ligand | 1 µM | 22 |
| COc1ncc2cc3ccccc3nc2c1C#N | cell-free assay, competition with immobilised ligand | 5 µM | 100 |
| CNC(=O)Nc1ccc2c(c1)CC[C@@]21OC(=O)N(CC(=O)N(Cc2ccc(F)cc2)[C@@H](C)C(F)(F)F)C1=O | cell-free assay, competition with immobilised ligand | 1 µM | 99 |
| Nc1ncc2c(n1)-c1c([nH]c3ccc(C#CC4CC4)cc13)CCCC2 | binding, competition with immobilised ligand | 1 µM | 100 |
| F[C@@H]1CCN(c2nccc(-c3cnn4ncccc34)n2)C1 | binding | 1 µM | 100 |
| C[C@@H](c1ccc(-n2cnc3c(N)ncnc32)cc1)N1CCc2nn(C)c(Cc3ccccc3)c2C1=O | binding, competition with immobilised ligand | 0.1 µM | 86 |
| CN(C)C(=O)Cn1cc(-c2nc(C3(c4ccc(-c5cnc(N)nc5)cc4)CC3)no2)cn1 | cell-free assay, competition with immobilised ligand | 1 µM | 100 |
| CN(CCCC(F)(F)F)c1nccc(-c2cnn3ncccc23)n1 | binding | 1 µM | 100 |
| O=C(NCCCN1CCOCC1)c1ccc(Nc2ncc(Cl)c(-c3ccc(Cl)s3)n2)cc1 | binding, competition with immobilised ligand | 1 µM | 89 |
| CC1=C(C#N)[C@@H](c2ccc3[nH]nc(C)c3c2)C(C#N)=C(c2ccc(Cl)cc2)N1 | cell-free assay, competition with immobilised ligand | 1 µM | 100 |
| O=C(NCCCN1CCOCC1)c1ccc(Nc2nccc(-c3cc4ccccc4s3)n2)cc1 | binding, competition with immobilised ligand | 1 µM | 67 |
| C[C@@H]1CCN(c2nccc(-c3cnn4ncccc34)n2)C1 | binding | 1 µM | 100 |
| CCS(=O)(=O)c1cc2cc(C[C@@](O)(CC(C)(C)c3ccc(F)cc3C(N)=O)C(F)(F)F)[nH]c2cn1 | cell-free assay, competition with immobilised ligand | 1 µM | 87 |
| CN(C)c1nccc(-c2cnc3ncccn23)n1 | binding | 1 µM | 100 |
| CNC(=O)[C@@H]1CC[C@@H](n2c(-c3ccc4cnccc4c3)nc3ccc(C(=O)NCc4cccc(C(N)=O)c4)cc32)C1 | binding, competition with immobilised ligand | 1 µM | 100 |
| CN(c1nccc(-c2cnn3ncccc23)n1)C1CC1 | binding | 1 µM | 100 |
| O=C(NCC1CCOCC1)c1n[nH]cc1NC(=O)c1c(F)cccc1F | binding, competition with immobilised ligand | 1 µM | 95 |
| O=C(NCCCC1CCCCC1)c1ccc(CNC(=O)c2cnn(-c3ccccc3)c2C(F)(F)F)cc1 | cell-free assay, competition with immobilised ligand | 0.1 µM | 81 |
| N[C@@H]1CCN(c2nccc(-c3cnn4ncccc34)n2)C1 | binding | 1 µM | 100 |
